Dynein transport = dynein cargo transport inhibition. 0.47% of 220,000 active. z-score, hits read low. 3617.4 mouse cells, GR-EGFP nuclear translocation imaging; test concentration mostly 20 µM; stimulated with dexamethasone, 1 µM; active compounds read low. AID 1381;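 active = plate z-score of nuclear minus cytoplasmic receptor signal below a set negative limit, without overly bright fluorescence or cell loss, cut at about -3.5 in these data, passing the limit was not always enough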;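 note: z-score of nuclear minus cytoplasmic ring GR-EGFP intensity difference per well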
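Buffer or medium: Induction medium lacking tetracycline, stripped serum | Also added: Dexamethasone agonist, 1.0 µM final, for 30 min | Timing: 48 h induction, 1 h compound, 30 min dex at 37 °C | Detection: Formaldehyde fixation, Hoechst nuclear stain, 10x automated fluorescence imaging | Measure: Nuclear versus cytoplasmic GR-EGFP signal, averaged per well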
L929 necroptosis = blocks zVAD induced death of L929 cells. L929 zVAD necroptosis rescue, ATP luminescence, 24 h; with zVAD 60 µM. viability rescue, % at 10 µM. 0.38% of 220,000 active;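 active = activation, scaled between plate controls, above about 75%, limit read from the data; inactive = activation under that limit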;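 note: 0% = zVAD with DMSO and 100% = DMSO alone without zVAD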
MDM2 E3 inh = blocks human Mdm2 ubiquitin ligase activity | AID 1230 | cell-based MDM2 ubiquitination luciferase reporter, 2 h; 0 = plate control, 100 = twice control, blank-subtracted | signal enhancement, % at 5 µM | 0.11% of 210,000 active;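 active = signal enhancement of 30% or more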;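 note: luminescence tracks abundance of the self-degrading MDM2-luciferase fusion protein; higher signal means inhibition of MDM2 E3 ligase activity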
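test system = mammalian cells stably expressing self-ubiquitinating, self-degrading MDM2 E3–luciferase fusion | quantity = 2000 cells/well | incubation = cell settling 4 h, compound treatment 2 h, both 37 °C | signal = luminescence with SteadyLite reagent, 15 min at room temperature | evaluation = % enhancement relative to plate controls after blank subtraction | benchmarks = plate controls and plate blanks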
TNF necrop inh = TNF-alpha cell death inhibition in Jurkat FADD-/- cells | Jurkat FADD-/- TNF necroptosis rescue, ATP luminescence, 24 h; 0 = TNF only, 100 = no-TNF cells | activation (protection from cell death), % at 10 µM | 0.068% of 220,000 active;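 active = activation, meaning protection from cell death, of at least 50% relative to plate controls; inactive = activation below 50%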;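 note: necroptosis triggered by 40 ng/mL TNF-alpha added together with compound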
B2AR ag = human beta-2 adrenergic receptor agonism by FAP; Am2.2-beta2AR cells, FAP receptor internalization, flow cytometry; response, % (no concentration beside the values); 0.43% of 340,000 active;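 active = response above a set limit, near 3 SD of response in nonfluorescent compounds, cut at about 42% in these data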
Target sequence (P07550 whole entry, looked up): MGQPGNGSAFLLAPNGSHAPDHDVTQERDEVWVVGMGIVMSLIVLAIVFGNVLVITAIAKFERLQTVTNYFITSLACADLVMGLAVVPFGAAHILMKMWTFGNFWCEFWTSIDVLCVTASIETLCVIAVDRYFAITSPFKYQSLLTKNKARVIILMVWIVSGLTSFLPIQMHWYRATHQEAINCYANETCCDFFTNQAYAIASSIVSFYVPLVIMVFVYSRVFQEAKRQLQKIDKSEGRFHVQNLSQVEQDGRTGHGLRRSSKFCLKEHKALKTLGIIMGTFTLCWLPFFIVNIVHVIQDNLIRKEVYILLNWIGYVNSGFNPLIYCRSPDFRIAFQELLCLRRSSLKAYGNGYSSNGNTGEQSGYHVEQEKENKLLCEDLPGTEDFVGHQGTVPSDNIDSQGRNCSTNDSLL
Dynein inh conf = dynein cargo transport inhibition, confirmation; shares compounds with Dynein transport; 3617.4 GR-EGFP nuclear translocation imaging, dexamethasone-induced; calls only at 20 µM; 69% of 1,000 active;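 active = inhibition of receptor movement into the nucleus at or above a set limit in both runs, with normal cell brightness and cell count; inconclusive = limit reached in only one run, brightness and count normal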;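 note: dexamethasone at 1 µM final in well for 30 min; nuclear minus cytoplasmic GR-EGFP mean intensity difference in channel 2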
* = called active by the depositor; i = inactive; u = inconclusive; x = no result given; + = active, no number. Hits are enriched below; roughly 0.97% of the tested compounds scored in any of these assays.

SMILES	Dynein transport	L929 necroptosis	MDM2 E3 inh	TNF necrop inh	B2AR ag	Dynein inh conf
CCC1(C)CC2(CCCN(CCC(=O)c3ccccc3)C2)CCO1 (stereo unspecified)	-3.75*	-0.6	2.7	-4.6	7.7	i
COc1ccc(C(=O)Nc2ccc(N3CCN(C)CC3)cc2)cc1OC	x	x	x	x	10.7	x
Cc1ccc(CNC(=O)c2cc3c(=O)n(C)c4ccccc4c3n2C)o1	0.212	18.9	-6.7	-3.3	3.5	x
CC(=O)NC(Cc1ccccc1)C(=O)NC1CCN(C(=O)c2ccc([N+](=O)[O-])cc2)CC1 (stereo unspecified)	-0.728	0.9	x	2.3	-0.5	x
Cc1cc(C(=O)CCl)c(C)n1-c1ccon1	-5.55*	-0.7	-7.0	-8.7	5.9	+
Cn1cc([N+](=O)[O-])c(C(=O)Nc2cc(Oc3ccccc3)cc([N+](=O)[O-])c2)n1	-3.86*	-0.7	12.6	-2.8	36.3	+
O=C(Cn1c(=O)oc2cc(S(=O)(=O)N3CCCCC3)ccc21)N1CCc2ccccc2C1	-0.151	0.6	-5.9	-0.4	2.4	x
COc1ccc2c(c1)c(CCNNC(=O)C(C)(C)C)c(C)n2C(=O)c1ccc(Cl)cc1	x	x	x	x	1.5	x
O=C(/C=C/c1ccccn1)c1ccc(Br)cc1O	-3.68*	0.0	-9.4	0.6	-3.5	u
CC(C)(C)NC(=S)N/N=C\c1ccc(-c2ccc([N+](=O)[O-])cc2)o1	-5.97	1.1	-1.0	-0.2	-240.8	i
O=C(O)c1ccc(C(=O)O)c(C(=O)c2ccc(NC(=O)c3ccccc3)cc2)c1	x	x	x	x	-1.2	x
COc1ccc(NC(=O)CSc2ccc3c4c(cccc24)C(=O)c2ccccc2-3)cc1	-2.19	0.4	-4.1	-4.8	-443.9	x
Cc1ccc(/C=C2\CCC3=C2OC(N)=C(C#N)C3c2ccc(C)cc2)cc1 (stereo unspecified)	-8.97	1.2	1.9	-23.9	x	i
O=C(O)c1ccc(N/N=C/c2cn(Cc3ccc(F)cc3)c3ccccc23)cc1	-0.95	2.6	-36.3	20.7	27.5	x
CC(C)CCSc1cc(NCCO)c([N+](=O)[O-])c2nonc12	-3.06	0.0	-5.9	0.5	2.5	x
O=C(/C=C/c1ccccn1)c1cc(Br)ccc1O	-4.82*	-0.4	-9.2	-18.6	3.0	+
CN(Cc1ccccc1)c1cc(Cl)nc(N)n1	0.323	0.8	-15.3	-2.6	5.5	x
CN1C(=O)C(C)(C)c2cc(S(=O)(=O)N3CCCC(C(=O)Nc4ccc(Cl)cc4)C3)ccc21 (stereo unspecified)	x	x	x	x	0.2	x
N#Cc1cccc(NC(=O)CSc2ccc3c4c(cccc24)C(=O)c2ccccc2-3)c1	-6.01	-0.8	-10.1	-0.3	-831.7	+
O=c1c(Cl)c(Cl)cnn1-c1ccccc1	-4.62*	-2.7	-12.6	-15.4	34.5	+
CN1CCN(C2=C(Cl)C(=O)C(c3cnc(N4CCCCC4)s3)=C(Cl)C2=O)CC1	-4.71*	0.9	x	-1.7	8.3	+
COc1ccccc1NS(=O)(=O)c1cc([N+](=O)[O-])ccc1N/N=C/c1sc(N2CCOCC2)nc1-c1ccccc1	-11.8	1.7	-0.7	2.1	-366.8	i
CCCn1c(O)c(C=Nc2ccccc2)sc1=S	-0.845	0.7	-5.0	2.5	-1.4	x
CCC(=O)OCCNc1cc(Sc2nccn2C)c2nonc2c1[N+](=O)[O-]	-4.78*	-1.1	-14.6	-15.4	82.6*	u
Cc1cc(Cl)n2c(nc3cc(F)c(F)cc32)c1C#N	-4.34*	-0.6	-47.1	-12.7	112.8*	+
SMILES	Dynein transport	L929 necroptosis	MDM2 E3 inh	TNF necrop inh	B2AR ag	Dynein inh conf
CCOc1cc(/C=C2/C(=O)ON=C2C)ccc1O	x	x	x	x	25.9	x
O=[N+]([O-])/C=C/c1cn(Cc2ccc(F)cc2)c2ccccc12	-3.87*	-0.1	-16.8	-15.7	40.8	+
COc1ccc(C)cc1NC(=O)CN1C(=O)COc2ccc(S(=O)(=O)N3CCCCC3)cc21	x	x	x	x	-0.9	x
CC(=O)Nc1ccc(NC(=O)COc2ccc(S(=O)(=O)N3CCCC3)cc2C)cc1	x	x	x	x	-6.1	x
CCOC(=S)SCC(=O)Nc1ncc(C)s1	-4.14*	13.0	-4.2	-18.1	-4.4	i
O=C(CCN1CCN(c2ccccc2F)CC1)c1ccc(Br)cc1	-4.27*	0.8	-10.8	1.8	-2.5	i
COc1ccc2c(c1)CC/C(=C\c1ccc(C)o1)C2=O	-1.49	1.2	-8.5	-1.5	-2.5	x
Cc1ccc2oc(=O)c3cc(C(=O)NCCCN4CCN(C)CC4)sc3c2c1	x	x	x	x	-2.9	x
Cc1nc2c(ccc3nc(NC(=O)c4ccc(S(=O)(=O)N(C)C)cc4)sc32)s1	-4.13*	7.6	-12.8	-1.1	5.4	i
CC1(C)CC(=O)/C(=C\c2cccc([N+](=O)[O-])c2)C(C)(C)N1	-3.6*	-1.3	-7.4	-5.2	12.2	+
CC(=O)c1ccc(N2CCN(C(=O)Cc3ccccc3)CC2)c(F)c1	x	x	x	x	-13.1	x
O=C(O)CCN1C(=O)/C(=C\c2ccc(-c3nc4ccccc4s3)o2)SC1=S	-3.96	0.0	-17.1	-1.2	55.3*	i
Cc1ccc(N2C(=O)c3cccc4c(N)ccc(c34)C2=O)c2cccnc12	-5.35*	-1.1	x	-17.9	-36.1	u
O=C(Oc1oc(-c2ccco2)nc1C=Nc1ccccc1)c1ccoc1	-4.04*	1.1	11.8	-19.3	-0.2	+
N[C@@H](Cc1ccc(F)cc1)C(=O)O	x	x	x	x	-7.3	x
CC(C)CN1C(=O)/C(=C/c2c(N3CCc4ccccc4C3)nc3ccccn3c2=O)SC1=S	-8.63	0.9	-11.9	-3.2	x	i
COc1ccc(Cl)cc1-c1nc(SCC(=O)NC2CCCC2)n[nH]1	x	x	x	x	-7.6	x
COc1ccccc1OCC(=O)N/N=C/c1c(O)ccc2ccccc12	x	x	x	x	-5.5	x
O=[N+]([O-])c1ccccc1N/N=C/c1c[nH]c2ccccc12	-0.681	0.5	3.3	-1.2	2.2	x
CCOC(=O)c1c(-c2ccccc2)csc1NC(=O)/C(C#N)=C/c1ccc(O)c(OC)c1	-4.75*	0.4	8.7	2.8	x	+
N#CCCS(=O)(=O)c1nnnn1-c1ccccc1	-5.03*	-0.5	x	-10.9	x	u
COc1ccc(N2C(=O)c3ccc(C(=O)OC(C)C)cc3C2=O)cc1	-0.152	0.8	x	-1.1	3.3	x
Cc1nn(C)c(C)c1NC(=O)c1cc2nc(-c3ccco3)cc(C(F)(F)F)n2n1	0.213	4.5	2.5	1.1	-10.6	x
Cc1cc(/C=C2\Sc3ccccc3N2C)cc(C)[n+]1CC1CCCO1 (stereo unspecified)	-5.63	0.3	-45.7	-6.6	-228.8	i
COc1cc2c(cc1OC)C(SC)=NC1(CCCC1)C2	-3.56*	0.5	-4.3	-2.6	23.6	+
C=CCNCCOCCOc1ccc(Cl)cc1C(C)(C)C	-0.263	0.2	2.2	4.1	6.6	x
N#CCCN(C(=O)CCl)c1cccc(Cl)c1	-3.81*	56.7	-18.2	11.5	-2.1	+
COc1ccc(C(=O)C(CN2CCCC2)c2ccccc2)cc1 (stereo unspecified)	-4.28*	62.6	-16.2	-14.8	-8.6	+

Screening results deposited in PubChem BioAssay by several laboratories.
